NR1D1 modulator = modulators of Rev-erb alpha DNA binding, primary screen, biochemical, FITC-DNA, fluorescence polarization, uHTS. Nuclear receptor subfamily 1 group D member 1 (Homo sapiens), P20393. Rev-erbα–FITC-DNA binding, 90 min. activity, % at 10 µM. 370,000 tested, 0.79% active. AID 1259318, 2017;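 active means activity above about 14%, limit read from the data; passing the limit was not always enough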;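 further: 0% = DMSO wells with 35 nM protein and 100% = DMSO wells with 750 nM protein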
Target sequence (P20393 whole entry, looked up): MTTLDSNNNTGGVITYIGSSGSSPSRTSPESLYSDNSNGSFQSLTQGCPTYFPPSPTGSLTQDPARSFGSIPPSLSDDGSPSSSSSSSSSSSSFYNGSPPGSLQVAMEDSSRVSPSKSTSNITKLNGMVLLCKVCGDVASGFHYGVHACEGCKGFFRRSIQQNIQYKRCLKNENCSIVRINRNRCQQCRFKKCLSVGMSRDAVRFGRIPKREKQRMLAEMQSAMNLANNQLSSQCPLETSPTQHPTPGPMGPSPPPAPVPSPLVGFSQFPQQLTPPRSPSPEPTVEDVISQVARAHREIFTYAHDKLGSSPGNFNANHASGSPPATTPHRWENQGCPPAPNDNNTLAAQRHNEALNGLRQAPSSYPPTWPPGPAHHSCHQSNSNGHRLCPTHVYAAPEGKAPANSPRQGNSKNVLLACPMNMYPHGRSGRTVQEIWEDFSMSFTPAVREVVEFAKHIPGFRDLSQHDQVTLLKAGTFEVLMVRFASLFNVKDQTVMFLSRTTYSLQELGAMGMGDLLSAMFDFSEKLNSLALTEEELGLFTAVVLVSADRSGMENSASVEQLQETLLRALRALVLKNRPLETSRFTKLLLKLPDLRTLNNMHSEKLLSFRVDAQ
MC4R antag cAMP = MC4R antagonists of cAMP signaling, primary screen, cell-based, TR-FRET, antagonist arm of biased-ligand search; inhibition, % at 6.5 µM; MC4R-expressing cells, MTII-stimulated cAMP, LANCE TR-FRET; 360,000 tested, 0.48% active; Melanocortin receptor 4 (Homo sapiens), P32245; AID 540295, 2011;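 active means inhibition above its plate's cutoff, the mean of tested wells on that plate plus 3 SD, cut at about 29% in these data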;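 further: 0% = Melanotan II alone and 100% = Melanotan II plus saturating MCL0020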
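System: U2OS cells stably expressing human melanocortin 4 receptor (MC4R). Reagent: Melanotan II challenge after compound preincubation. Doses: 6.5 µM. Times: 30-min compound, 1-h challenge, 1-h detection, room temperature. Measured by: TR-FRET with Eu-cAMP and labeled anti-cAMP, 671 nm. Replicates: singlicate.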
MC4R ag barr = MC4R agonists recruiting beta-arrestin, primary screen, cell-based, luminescence, agonist arm of biased-ligand search | Melanocortin receptor 4 (Homo sapiens), P32245 | U2OS MC4R beta-arrestin complementation; percent of melanotan II response, DMSO zero | activation, % at 8.9 µM | 360,000 tested, 0.98% active | AID 540308, 2011;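 active means activation above a per-plate cutoff, the mean activation of sample wells on that plate plus 3 SD, cut at about 8% in these data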
PG9 Ab binder = binders of HIV-1 gp120 antibody PG9, primary screen, biochemical, TR-FRET | HIV-1 gp120 / PG9 antibody interaction | TR-FRET gp120-PG9 antibody binding | inhibition, % at 6.7 µM | 360,000 tested, 0.43% active | AID 624416, 2012; in the data active means inhibition above about 8.5%
NR2E3 ag-1 = NR2E3 agonists in two-hybrid cells, primary screen, cell-based, luminescence, CHO-S, Gal4-NCOR/VP16-NR2E3; Photoreceptor-specific nuclear receptor (Homo sapiens), Q9Y5X4; luciferase; inhibition of corepressor binding, % at 3.98 µM; 360,000 tested, 0.35% active;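 active means inhibition above the mean of all tested compounds plus 3 SD, cut at about 70% in these data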;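 further: 0% = DMSO with NR2E3 transfected cells and 100% = cells lacking NR2E3 construct; higher means lower luciferase signal from less NR2E3 corepressor binding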
NR2E3 ag-2 = inhibitors of NR2E3-RetCOR corepressor binding, primary screen, NR2E3 agonist project, biochemical, TR-FRET, GST-NR2E3, biotin-RetCOR. 1536-well. inhibition of corepressor binding, % at 4.78 µM. 320,000 tested, 0.12% active. AID 2300, 2010;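 active means percent inhibition above the cutoff of mean plus 3 SD of all tested compounds, set per screening campaign, cut at about 20% in these data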;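 further: 0% = DMSO wells and 100% = biotin wells as full block of FRET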
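Material: NR2E3–RetCOR corepressor complex | Quantity: 1.35 nM GST-tagged NR2E3 final | Schedule: 5 h at 4 °C | Replication: Singlicate compound wells | Reagent: RetCOR corepressor, biotinylated, 7 nM | Controls: Biotin wells as high control, 0.6% DMSO wells as low control | Signal: TR-FRET, Eu(K)-anti-GST donor, streptavidin-D2 acceptor, ex 340, em 617/671 nm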
MC4R barr ag = MC4R beta-arrestin agonists, retest, confirmation, cell-based, luminescence, U2OS | U2OS MC4R beta-arrestin recruitment; scaled DMSO 0%, Melanotan II 100% | 2,400 tested, 31% active | AID 602192, 2012 | activation, % at 8.9 µM | shares compounds with MC4R ag barr;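 active means mean activation across replicates above the hit cutoff set in the earlier primary screen, cut at about 8% in these data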
MOR DOR agonist = agonists of MOR-DOR heterodimerization, counter-screen for MC4R biased agonist project, cell-based, luminescence; shares compounds with MC4R ag barr; U2OS PathHunter beta-arrestin, beta-gal luminescence; percent of deltorphin B response, DMSO zero; activation, % at 9.2 µM; 2,400 tested, 5.8% active; AID 602194, 2012;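 active means mean activation across replicates exceeds the hit threshold derived in the earlier primary screen, cut at about 18% in these data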;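 further: 100% = deltorphin B at 0.9 µM final and 0% = DMSO alone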
An asterisk follows results filed as active; / = not tested or not shown; ! = not active in a repeat. Shown are actives, neighbours in structure and some others; about 2.7% of the full set was active somewhere.

SMILES	NR1D1 modulator	MC4R antag cAMP	MC4R ag barr	PG9 Ab binder	NR2E3 ag-1	NR2E3 ag-2	MC4R barr ag	MOR DOR agonist
COc1ccc(/C(C)=N/Nc2ncc(Cl)cc2Cl)c(O)c1	7.4	-6.2	12.8*	-0.2	-5.2	-0.4	-2.1	1.8
COc1ccc(S(=O)(=O)N2CCCC2C(=O)NCc2ccccc2Cl)cc1 (centres undefined)	-0.5	-8.7	-3.3	-0.3	-11.1	-0.7	/	/
Cc1cc2cc(C)c3nnc(SCC(=O)Nc4ccc(S(=O)(=O)N5CCCCC5)cc4)n3c2cc1C	-4.2	2.0	0.3	2.8	11.1	1.1	/	/
CN1CCN(Cc2nc3ccccc3c(=O)n2Cc2nc(-c3ccc4ccccc4c3)cs2)CC1	-4.1	1.4	9.7*!	-1.8	0.7	-1.5	12.9*	12.4
Cc1ccccc1S(=O)Cc1ccc(C(=O)NCCCN2CCCCC2)o1 (centres undefined)	1.3	7.3	-1.5	-3.4	-13.5	-3.1	/	/
Cc1ccc(-c2nn(CC(=O)NCc3cc(-c4nn(C)c(=O)c5ccccc45)ccc3C)c(=O)c3ccccc23)cc1	-7.8	3.9	15.5*	0.0	-11.6	2.1	25.1*	5.7
CCOC(=O)N1CCC(c2[nH][nH]c(=O)c2C)CC1	3.1	2.9	-0.3	-2.0	-14.8	0.9	/	/
COc1cc(C(=S)N2CCCCC2)ccc1OCC(=O)Nc1ccccc1Cl	-2.5	11.8	-0.1	0.2	-10.4	0.4	/	/
Cc1ccc(OCC(=O)Nc2sc3c(c2C#N)CCC3)cc1C	0.8	3.1	14.5*	-1.6	-23.7	-2.7	2.1	5.2
C=CCOC(=O)C1=C(C)NC(SCC(=O)Nc2nccs2)=C(C#N)C1c1ccc(Cl)cc1 (centres undefined)	20.0	2.4	11.1*	0.1	-16.4	0.7	1.6	2.7
COc1cc(-c2cc(NC(C)=O)c3ncc(-c4ccc(F)cc4)n3c2)cc(OC)c1OC	-2.5	17.1	11.9*	5.7	-22.9	/	8.6*	3.6
CCCC(C)C(=O)NC1CCCCN(Cc2ccc(C)cc2)C1=O (centres undefined)	1.3	/	/	/	/	/	/	/
COc1ccc(CCNC(=O)CCSc2nc(-c3ccco3)cc(C(F)(F)F)n2)cc1	10.4	-0.7	18.3*	1.5	9.2	1.8	-1.1	2.3
COc1ccccc1N=c1oc2c(OC)cccc2cc1C(=O)NCc1ccco1	/	0.7	24.2*	/	-5.2	-3.4	4.2	25.3*
CCCCC(=O)Nc1cc(-c2nc3ncccc3o2)ccc1C	-0.1	-2.0	-0.8	-0.7	-29.4	-0.5	/	/
O=c1cc(-c2ccc(O)cc2)oc2c1ccc1ccccc12	-34.6	-3.2	49.9*	1.1	12.2	-1.6	3.5	3.6
COc1cccc(-c2cnc3c(NC=O)cc(-c4ccc(OC)cc4OC)cn23)c1	7.3	-38.2	14.4*	0.3	26.9	/	11.9*	2.5
O=C(NC(=S)Nc1ccc2oc(=O)ccc2c1)c1cccc(F)c1	-14.1	4.5	-3.1	-1.8	-34.9	1.9	/	/
Nc1nc(CCl)nc(N(c2ccccc2)c2ccccc2)n1	0.6	14.4	18.4*	-2.9	-3.7	2.6	13.2*	31.4*
Cc1cc(Br)cn2c(Cc3cccc(F)c3)c(-c3ccco3)nc12	-4.6	/	/	1.9	/	/	/	/
CN(C)C(=O)CCc1ccc2c3c([nH]c2c1)[C@]1(C)[C@@H](C(=O)N2CCOCC2)C[C@H](CC(=O)NC(C)(C)C)C(=O)N1CC3	-0.6	3.9	-2.7	1.5	-25.1	/	/	/
CC(C)(C)C(=O)OC12CCCN(C1)/C(=C/c1cccc(Cl)c1)C2 (centres undefined)	2.7	/	/	/	/	/	/	/
CC(=O)Nc1cc(-c2ccccc2N(C)C)cn2c(-c3cccc(C(F)(F)F)c3)cnc12	7.3	-0.9	15.2*	-1.3	-10.8	/	10.9*	3.1
CCOc1ccc(N)c(SSc2cc(OCC)ccc2N)c1	0.2	5.2	10.8*	0.1	-96.0	-12.2	1.8	7.9
O=C(N/N=C/c1ccc(OCc2ccccc2)cc1)c1cccs1	-1.5	0.8	13.3*	0.4	-87.1	-1.5	20.1*	7.6
SMILES	NR1D1 modulator	MC4R antag cAMP	MC4R ag barr	PG9 Ab binder	NR2E3 ag-1	NR2E3 ag-2	MC4R barr ag	MOR DOR agonist
CCOC(=O)Cn1c(=NC(=O)CSC(C)=O)sc2ccccc21	4.2	15.2	-0.8	0.0	-31.4	0.7	/	/
O=C(Nc1ccccc1)c1ccc(OC(=O)c2ccccc2)cc1	7.1	-2.1	9.8*	-0.9	2.3	4.2	5.3	2.0
CCN(CC)S(=O)(=O)c1ccc2[nH]cc(C(=O)NCCN3CCCCC3C)c(=O)c2c1 (centres undefined)	-3.9	-5.2	0.6	-1.1	19.4	0.1	/	/
COC(=O)CNC(=O)COC(=O)/C=C/c1ccc2ccccc2n1	5.5	8.6	-1.0	-0.7	13.9	-1.6	/	/
Cc1ccc(C)c(OCCC(=O)OCC(=O)NC(=O)NC2CCCC2)c1	1.3	7.6	13.9*	-0.4	-1.7	3.2	3.1	8.0
CC(C)NCC(O)COc1ccc(Br)cc1 (centres undefined)	-1.7	4.1	-4.3	-4.5	8.5	-4.2	/	/
COc1ccc(-c2cc(NC(C)=O)c3ncc(-c4cccc(C(C)=O)c4)n3c2)cc1OC	-4.8	13.4	25.5*	-1.0	-9.0	/	27.2*	2.0
COc1cccc(C(=O)NC(C)c2ccc(-c3ccccc3)cc2)c1OC (centres undefined)	2.5	15.0	5.0	-0.3	41.2	3.4	/	/
C[C@H]1CN([C@@H](C)CO)C(=O)CCCn2cc(nn2)CO[C@@H]1CN(C)C(=O)c1cc(-c2ccccc2)on1	-8.9	2.3	-0.1	-2.2	8.8	/	/	/
CC(C)CCNC(=O)CCCn1c(=O)[nH]c2ccc(Br)cc2c1=O	6.6	-1.0	0.3	-0.5	5.4	6.3	/	/
CC(=O)NNc1nc(-c2ccccc2)c2cc(Br)ccc2n1	0.5	1.8	-1.1	-1.4	-43.4	5.1	/	/
